From PMC3172397 (Journal of colloid and interface science, 2011)

Columns and labels:
Assay in all cases: intrinsic Trp fluorescence titration, Scatchard analysis
Type in all cases: binding
[1] = molecular target: α-chymotrypsinogen A (aCHY) (Bos taurus, UniProt P00766)
How it was run: (§1)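 Trp fluorescence read with 295 nm excitation and 335–360 nm emission. Fraction bound was taken from intensity relative to unbound and saturated protein. K was taken from the slope of linear Scatchard (ν/c vs ν) segments.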

[2] = molecular target: Bovine Serum albumin (BSA) (Bos taurus, UniProt P02769)
Bovine Serum albumin (BSA), sequence (P02769 25-607): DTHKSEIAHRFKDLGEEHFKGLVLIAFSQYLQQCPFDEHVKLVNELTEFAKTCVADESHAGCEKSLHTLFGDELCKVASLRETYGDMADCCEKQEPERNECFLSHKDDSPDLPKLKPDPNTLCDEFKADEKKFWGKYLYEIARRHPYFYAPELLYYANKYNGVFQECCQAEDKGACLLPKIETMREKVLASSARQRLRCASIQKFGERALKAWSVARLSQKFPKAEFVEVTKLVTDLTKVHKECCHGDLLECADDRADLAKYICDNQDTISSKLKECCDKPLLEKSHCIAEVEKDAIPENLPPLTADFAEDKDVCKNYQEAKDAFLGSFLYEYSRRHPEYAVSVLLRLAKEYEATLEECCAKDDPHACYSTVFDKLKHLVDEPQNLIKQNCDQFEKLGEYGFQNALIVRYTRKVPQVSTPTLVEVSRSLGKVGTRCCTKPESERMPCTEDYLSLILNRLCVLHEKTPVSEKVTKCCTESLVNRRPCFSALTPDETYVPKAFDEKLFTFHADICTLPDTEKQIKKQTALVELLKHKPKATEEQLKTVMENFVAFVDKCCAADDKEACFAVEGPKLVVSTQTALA
How it was run: as §1

[3] = molecular target: T1, ovalbumin (OVA) (Gallus gallus, UniProt P01012)
T1 sequence (P01012 2-386): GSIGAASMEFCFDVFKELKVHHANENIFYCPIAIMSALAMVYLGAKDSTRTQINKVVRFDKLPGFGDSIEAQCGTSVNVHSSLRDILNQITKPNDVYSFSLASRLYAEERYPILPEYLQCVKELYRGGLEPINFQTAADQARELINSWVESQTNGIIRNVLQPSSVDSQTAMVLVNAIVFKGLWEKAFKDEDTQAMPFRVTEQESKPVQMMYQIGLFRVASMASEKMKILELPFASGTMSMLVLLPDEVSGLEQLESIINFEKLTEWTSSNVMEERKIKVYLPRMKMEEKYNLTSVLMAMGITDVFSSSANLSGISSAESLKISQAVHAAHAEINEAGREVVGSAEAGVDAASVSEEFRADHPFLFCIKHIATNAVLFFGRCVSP
How it was run: as §1

| Kd [1] | Kd [2] | Kd [3] | SMILES |
| --- | --- | --- | --- |
| 498 µM | – | – | C=CCCCCCCCCCOS(=O)(=O)O [SUS] |
| 455 µM | 22.2 µM | 11.7 µM | CCCCCCCCCCCCOS(=O)(=O)O [SDS] |
